bCat KO growth = primary screen for growth suppressors in beta-catenin knockout HCT116 cells (colon tumor, human); HCT116 beta-catenin knockout viability, CellTiter-Glo, 60 h; active compounds read low; viability, % at 10 µM; 140,000 tested, 1.5% active;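 active = viability at or under a set limit, the compound median less 4 SD, cut at about 6% in these data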;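 note: 0% = Hyamine 1622 control at 20 µM and 100% = untreated cell control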
H69AR inhibit = proliferation blockers of H69AR lung cancer cells, primary screen, cell-based, human, 86K library; viability, % at 10 µM; AID 598, 2007; 85,000 tested, 6% active; H69AR lung tumor viability, ATP luminescence, 72 h; active compounds read low;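 active = viability at or below 40%; inactive = viability above 40%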;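 note: multidrug resistant small cell line overexpressing MRP-1 efflux transporter; 100% = mean luminescence of untreated control wells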
HCT116 PTEN-null = growth suppression of PTEN-null HCT116, primary screen, cell-based, CellTiter-Glo | HCT116 PTEN-null viability, 60 h; active compounds read low | viability, % at 10 µM | AID 827, 2007 | 140,000 tested, 1.2% active;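 active = viability at or below a set limit, 4 SD under the median of all tested compounds, cut at about 3.7% in these data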;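 note: PTEN knockout HCT116 line with beta catenin targeted HCT116 as companion control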
Lung fibro prol = antiproliferative effect on LL 47 fibroblasts – human, LL 47 cells, CellTiter-Glo luminescence, primary screen; LL 47 human lung fibroblast viability, ATP luminescence; active compounds read low; viability, % at 10 µM; 85,000 tested, 1.1% active;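 active = viability at or below 50% in the single dose screen; inactive = viability above 50%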;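 note: compound exposure lasted 72 h before the ATP readout; 100% = median luminescence of untreated cell-only wells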
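Assay system: human lung fibroblast line LL 47, low passage. Input: 1,150 fibroblasts seeded per well. Times: overnight cell rest, 72 h compound treatment at 37 °C. Evaluation: % viability of median cell-only signal. Technique: luminescent ATP detection, CellTiter-Glo. Control set: cell-only wells, no compound.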
HUVEC inhibit = inhibitors of HUVEC proliferation, primary screen, cell-based, 384-well. CellTiter-Glo luminescence, 72 h; active compounds read low. viability, % at 10 µM (by protocol). 86,000 tested, 1.1% active. AID 648, 2007;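 active = viability at or below 30%; inactive = viability above 30%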;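 note: 100% = median luminescence of DMSO-only cell control wells on each plate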
An asterisk follows results filed as active; x = no result given. Many of the other results were omitted from the sample, so hits are more common in it than they were.

SMILES	bCat KO growth	H69AR inhibit	HCT116 PTEN-null	Lung fibro prol	HUVEC inhibit
O=C(CSc1ccc2c(c1)OCCO2)Nc1ccc(Cl)cn1	92	99	93	92	19*
COc1ccc(-n2cccc2/C=C/[N+](=O)[O-])cc1	2.2*	x	2.8*	x	x
CCOC(=O)c1[nH]c2ccc(OC)cc2c1NC(=O)c1nonc1C	95	94	100	102	100
O=S(=O)(Nc1cccc2cn[nH]c12)c1ccc(F)cc1	111	107	89	104	103
COC(=O)c1c(-c2ccc(C(C)(C)C)cc2)csc1NC(=O)C1C2CCC(O2)C1C(=O)O (centres undefined)	87	x	89	x	x
Cc1ccc2oc(=O)c3cnn(CC(=O)N4CCN(c5ccccc5)CC4)c3c2c1	77	75	77	96	83
N#CC1=C(N)C(C#N)(C#N)[C@H](c2ccoc2)[C@H]2CN(Cc3ccccc3)CC=C12	89	4.0*	85	69	39
COc1ccc(Nc2cc(C)nc3nc(C)nn23)c(OC)c1	86	85	97	97	100
Clc1ccc(-c2csc(N3CCN(c4ccccc4)CC3)n2)cc1	107	40*	103	104	75
Cc1cccc(-c2nc(CN3CCCC(C(=O)NC4CCCCC4)C3)c(C)o2)c1 (centres undefined)	73	39*	78	109	60
Nc1c(C(=O)NCc2ccco2)c2nc3ccccc3nc2n1CCc1ccccc1F	77	27*	72	95	79
COc1cc(NC(=O)c2cc3c(C)nc4ccccc4c3o2)cc(OC)c1OC	75	35*	62	88	52
Cc1cc(C)cc(NC(=O)C/C(N)=N/O)c1	87	x	86	x	x
CCOc1ccc(C2NC(=O)c3sc(=S)n(-c4ccccc4)c3N2)cc1 (centres undefined)	103	x	99	x	x
Cc1cc(-c2sccc2C)nc(-n2cccc2)n1	90	x	82	x	x
O=C(c1ccc2c(c1)N(Cc1ccccc1)C(=O)c1ccccc1S2)N1CCCC1	87	29*	83	96	102
c1ccc(-c2oc3ncnc(NCCCn4ccnc4)c3c2-c2ccccc2)cc1	25	29*	18	80	38
O=C1c2[nH]nc(-c3ccccc3O)c2C(c2ccccc2)N1Cc1ccco1 (centres undefined)	81	x	76	91	91
CCOC(=O)Cn1c(=O)oc2cc(S(=O)(=O)Nc3cc(OCC)ccc3OCC)ccc21	76	110	75	97	100
CCOc1ccc(C(=O)Nc2ccc(NC(=O)c3ccco3)c(Cl)c2)cc1Cl	15	14*	13	66	31
O=C(Cn1nnc(-c2ccccc2)n1)NCc1ccco1	90	107	87	99	102
CCCC1=C(C(=O)OCC)C(/C=C/c2ccccc2)n2ncnc2N1 (centres undefined)	30	19*	32	43*	62
CCC(C)Sc1nc(O)c(Cc2ccccc2)c(=O)[nH]1 (centres undefined)	90	107	92	102	103
COc1cc2c(cc1OC)C(c1cc3ccccc3oc1=O)=NC(C)(C)C2	62	75	54	97	69
CC(=O)c1cc(-c2ccccc2)n(CCC(=O)NC2CCCCC2)c1C	75	x	83	x	x
SMILES	bCat KO growth	H69AR inhibit	HCT116 PTEN-null	Lung fibro prol	HUVEC inhibit
Oc1[nH]c2ccccc2c1C=Nc1ccc2c(c1)OCO2	77	x	81	x	x
Cc1c(C(=O)NC2CCCc3ccccc32)oc2ccc(S(=O)(=O)N3CCOCC3)cc12 (centres undefined)	75	38*	72	80	68
N#C/C(=C\Nc1ccccc1SC(F)(F)F)c1nc(-c2ccc(Cl)cc2)cs1	47	x	43	x	x
CCCN(Cc1cc2cc(OC)ccc2[nH]c1=O)C(=O)c1ccncc1	74	25*	66	85	80
O=c1c(C(c2nnnn2C2CCCCC2)N2CCCCC2)coc2ccc(Cl)cc12 (centres undefined)	89	18*	81	94	64
COCCn1c(-c2ccccc2Cl)nc2c(c(=O)c3ccccc3n2C)c1=O	60	x	59	x	x
Cc1cc(C(C#N)c2cccc(Cl)c2)n2ncnc2n1 (centres undefined)	89	104	93	102	102
